Screening results deposited in PubChem by several laboratories.
PREPL inhibitor – human PREPL enzyme inhibition. hit rate 0.68% among 320,000. AID 2751. inhibition, % at 5.96 µM. recombinant PREPL, fluorescence polarization activity-based probe. Q4J6C6
MEKK3 PB1 HTS – modulators (inhibitors or enhancers) of MEK5 binding to human MEKK3 PB1 domain | Q99759 | bead-based flow cytometry, Alexa488-MEK5 binding to MEKK3; actives lie on both sides; 0 = blocked by unlabeled MEK5, 100 = vehicle | binding response (% of control), % at 10 µM | hit rate 1.4% among 290,000;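 active means binding response more than 3 SD above or below the average of its plate-row segment, actives on both sides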;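 further: Alexa488 bead fluorescence after subtracting the streptavidin-only scavenger bead signal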
UBC13 polyUb – human UBC13 polyubiquitination inhibition. AID 485273. UBC13 polyubiquitin chain formation, TR-FRET. hit rate 0.47% among 330,000. P61088. inhibition, % at 20 µM; in the data active means inhibition above about 45%, passing the limit was not always enough
Target sequence (P61088 whole entry, looked up): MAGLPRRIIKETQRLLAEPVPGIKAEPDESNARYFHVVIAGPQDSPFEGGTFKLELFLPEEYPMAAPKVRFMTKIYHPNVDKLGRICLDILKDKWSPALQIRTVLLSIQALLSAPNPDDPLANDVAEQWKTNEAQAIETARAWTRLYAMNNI
MEKK2wt PB1 HTS – raises or lowers MEK5 binding to wildtype human MEKK2 PB1 domain. Q9Y2U5. bead flow cytometry, Alexa488-MEK5 binding to MEKK2 WT; actives lie on both sides. binding response (% of control), % at 10 µM. hit rate 1.1% among 290,000. AID 1531; in the data active means binding response below about 67% or above about 130%
Apaf1 inhib – inhibitors of human Apaf-1 apoptosome; inhibition, % at 20 µM; O14727; AID 489030; hit rate 0.71% among 330,000; reconstituted apoptosome caspase-3 activity, DEVD-Rh110 fluorescence; active means inhibition of at least 40% at 20 µM
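System: reconstituted apoptosome with Apaf-1, cytochrome c, caspase-9, procaspase-3, dATP; Signal: Rh110 fluorescence intensity; Schedule: 30 min compound preincubation, 50 min activation, room temperature; Reagent: cytochrome c trigger plus (Z-DEVD)2-Rh110 caspase-3 substrate.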
MEKK2mut PB1 HTS – signal of MEK5 binding to mutant human MEKK2 PB1 domain. hit rate 0.35% among 290,000. bead flow cytometry, Alexa488-MEK5 binding to MEKK2 mutant. AID 1530. percent response, % at 10 µM; in the data active means percent response above about 24%, passing the limit was not always enough
PREPL inh cf – confirmation of human PREPL enzyme inhibitors | AID 2803 | shares compounds with PREPL inhibitor | hit rate 67% among 2,000 | inhibition, % at 5.96 µM | recombinant PREPL, fluorescence polarization activity probe
Numbers stand for hits; – = inactive; · = not tested or not shown. A selection: hits, their analogues and other compounds. The true share with any hit is near 3.1%. Unless noted, no stated cut-off is given here; in the data, active means inhibition above about 43%; inactive means the rest.

SMILES	PREPL inhibitor	MEKK3 PB1 HTS	UBC13 polyUb	MEKK2wt PB1 HTS	Apaf1 inhib	MEKK2mut PB1 HTS	PREPL inh cf
Cc1ncsc1CCOC(=O)c1ccc(Cl)cc1	–	–	–	–	–	–	·
COc1ccc(C2CCCN2C(=S)Nc2cccc(Cl)c2C)cc1OC (centres undefined)	50	–	–	–	–	–	–
Cc1ccc(C(=O)NC(=S)Nc2ccc(N3CCN(C(=O)c4ccco4)CC3)cc2)cc1	48	–	–	–	–	–	–
COc1ccc(C2CC(c3cccc(C)c3)n3nc(N)nc3N2)cc1 (centres undefined)	55	–	–	–	–	–	59
C[C@H](CO)N1C[C@H](C)[C@@H](CN(C)C(=O)Nc2ccc(C(F)(F)F)cc2)Oc2ccc(NS(=O)(=O)c3cccs3)cc2C1=O	–	·	–	·	–	·	·
Cc1ccc(NC(=S)Nc2ccc3nc(-c4ccccn4)c(-c4ccccn4)nc3c2)cc1C	44	–	·	–	·	–	–
COc1c(O)cccc1[C@@H](O)C1CCN(CCc2ccc(F)cc2)CC1	–	–	–	–	–	–	·
COc1ccc2cc(C(=O)C3CCCN(C(=O)C4=NN(C)C(=O)CC4)C3)ccc2c1 (centres undefined)	44	–	–	–	–	–	–
CN1CCCc2cc(C=O)ccc21	–	–	–	–	–	–	·
O=C(c1cccc([N+](=O)[O-])c1)N1CCN(c2ccc(Cl)cc2)CC1	51	–	–	–	–	–	–
CN1CCN(C2=C(NS(=O)(=O)c3cccs3)C(=O)c3ccccc3C2=O)CC1	–	–	–	–	–	–	·
COc1cccc(OCc2cc(C(=O)NCCN3CCCCC3CO)no2)c1 (centres undefined)	–	–	–	–	–	–	·
CC(C)CNC(=O)[C@@H]1CSC2c3ccccc3C(=O)N21 (some centres undefined)	·	–	–	–	–	–	·
COCCCNC(=O)C1CCN(C(=O)c2cc3sccc3n2Cc2ccc(F)cc2)CC1	–	·	–	·	–	·	·
CN(CC(=O)Nc1ccc(Cl)cc1)C(=O)Cn1[nH]c(=O)c2ccccc2c1=O	–	·	–	·	–	·	·
O=C(CCl)Nc1cc(-c2ccccc2)nn1-c1ccccc1	–	–	–	–	–	–	·
N#Cc1ccc(CN2CCN(C(=O)c3ccc(S(=O)(=O)NCc4ccco4)cc3)CC2)cc1	50	·	–	·	–	·	–
CN(C)C(=O)CCc1ccc2c3c([nH]c2c1)[C@]1(C)[C@@H](C(=O)N2CCCCC2)C[C@H](CC(=O)NCC24CC5CC(CC(C5)C2)C4)C(=O)N1CC3	·	·	·	·	–	·	·
N#Cc1c(Nc2ccccc2)sc(C(=O)c2ccccc2)c1N	46	–	–	–	–	–	–
CC(=O)c1ccc(NC(=O)CN2CCC(C(=O)c3ccc(F)cc3)CC2)cc1	–	–	–	–	–	–	·
C#CCOCCOCCOCCNc1nc(N2CCN(C(=O)CCCCCCCCCCNC(=O)[C@H]([C@@H](C)CC)n3cc(CCCCN=C(N)N)nn3)CC2)nc(N2CCN(C(=O)CCCCCCCCCCNC(=O)[C@H](CO)n3cc(CCCCCN)nn3)CC2)n1	54	·	123	·	85	·	56
Cc1noc(C)c1S(=O)(=O)N(C)C[C@H]1Oc2c(NC(=O)Nc3ccc(C(F)(F)F)cc3)cccc2C(=O)N([C@H](C)CO)C[C@@H]1C	52	·	–	·	–	·	59
CN1CCN(CCCNC(=O)c2cc3c(=O)n(C)c4ccccc4c3s2)CC1	–	–	–	–	–	–	·
Cc1ccccc1OCC(=O)Nc1ccc(N2CCN(C(=O)c3ccco3)CC2)cc1	58	–	–	–	–	–	48
COc1ccccc1CNC(=O)COC(=O)C1CCN(c2ccc(C(F)(F)F)cn2)CC1	–	·	–	·	–	·	·
SMILES	PREPL inhibitor	MEKK3 PB1 HTS	UBC13 polyUb	MEKK2wt PB1 HTS	Apaf1 inhib	MEKK2mut PB1 HTS	PREPL inh cf
Cc1csc(=O)n1CC(=O)Nc1ccc(C(C)C)cc1	·	·	–	·	–	·	·
COP1(=O)C=C[C@H](N(Cc2ccccc2)S(=O)(=O)c2ccccc2[N+](=O)[O-])[C@@H](C)O1 (some centres undefined)	–	–	–	–	–	–	·
Cc1sc(NC(=O)c2ccccc2)c(C(c2ccc(Cl)cc2)N2CCN(CCO)CC2)c1C (centres undefined)	48	–	–	–	–	–	–
O=C(O)CCC(=O)N1CCN(c2ccccn2)CC1	44	·	–	·	–	·	–
C[C@H](CO)N1C[C@H](C)[C@@H](CN(C)C(=O)Nc2ccc(C(F)(F)F)cc2)Oc2ccc(NS(=O)(=O)c3ccccc3)cc2C1=O	46	·	–	·	–	·	45
O=C(c1ccc(S(=O)(=O)NCc2ccco2)cc1)N1CCCC1	–	–	–	–	–	–	·
CCOC(=O)C1CCCN(S(=O)(=O)c2c(C(=O)N3CCCCC3)c(C)n(C)c2C)C1 (centres undefined)	–	–	–	–	–	–	·
Cc1ccc(C2CC(c3ccc(C)cc3)n3nc(N)nc3N2)cc1 (centres undefined)	53	–	–	–	–	–	48
Cc1ccccc1OCc1nnc(SCC(=O)Nc2ccc(N3CCOCC3)c(Cl)c2)n1C	51	–	–	–	–	–	58
COc1ccc(Cn2nnc3ccccc32)cc1	50	·	–	·	–	·	–
CCN1CCN(c2ccc(S(=O)(=O)N3CCCCC3)cc2NC(=O)COc2cc(C)ccc2Cl)CC1	–	·	–	·	–	·	·
CC#CCN(Cc1ccco1)C(=O)c1ccc(OC2CCN(Cc3ccccn3)CC2)cc1	49	–	–	–	–	–	–
CCc1ccc(C2CC(c3ccc(Cl)cc3)n3nc(N)nc3N2)cc1 (centres undefined)	45	–	–	–	–	–	49
CCN(CC)c1nc2c3c(nc4c(c3c1C#N)CC(=O)N4c1ccc(Cl)cc1)NC(C)=N2	66	–	–	–	–	–	65
COc1cccc(C2CC(c3ccc(F)cc3)Nc3nc(N)nn32)c1 (centres undefined)	44	–	–	–	–	–	46
O=C(COc1ccccc1[N+](=O)[O-])N/N=C/c1cccc(OC(=O)c2ccc3c(c2)OCO3)c1	47	–	–	–	–	–	–
O=C(O)c1ccccc1NS(=O)(=O)c1ccc(NN=Cc2ccc(F)cc2)c([N+](=O)[O-])c1	44	·	–	·	–	·	–
